Experimental findings from ChEMBL document CHEMBL1122465, “Transport of antimicrobial agents using peptide carrier systems: anticandidal activity of m-fluorophenylalanine--peptide conjugates” (1983) are described below.

Structures are written as SMILES. ≈ marks a conversion by molar mass, not a printed value. Square brackets hold non-standard residues; d marks the D form. Peptide text beside a SMILES is read from it. Phe(3-F) = N[C@@H](Cc1cccc(F)c1)C(=O)O

What all share (format): functional
Test [1] deals with Candida albicans. The experiment in a line: Minimum inhibitory concentration was determined for Candida albicans strain B311, by a microtiter broth dilution assay. The essentials: (§1)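 Twofold broth dilution in yeast carbon base medium with 200 μg/mL sodium glutamate, compounds 250 to 0.25 μg/mL. Inoculum grown in YCB-glutamate 15 h at 37 °C; final ~10⁴ cfu/mL. Incubated at 37 °C, read at 24 and 48 h for growth inhibition; MIC taken as lowest inhibiting concentration.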

Test [2] deals with Candida albicans. As to the kind of experiment: Minimum inhibitory concentration was determined for Candida albicans strain 759, by a microtiter broth dilution assay. The procedure, abridged: as §1
Test [3] concerns Candida albicans. As to the kind of experiment: Zone developed against Candida albicans, when a 12.5 ug/disc was added.
The test system of test [4] is Candida albicans. As to the kind of experiment: Zone developed against Candida albicans, when a 25.0 ug/disc was added.
The test system of test [5] is Candida albicans. As to the kind of experiment: Zone developed against Candida albicans, when a 6.0 ug/disc was added.
Test [6] concerns Candida albicans. As to the kind of experiment: Zone developed against Candida albicans, when a 3.0 ug/disc was added.
Test [7] relates to Candida albicans. As to the kind of experiment: Zone developed against Candida albicans B-311, when a 12.5 ug/disc was added.
Test [8] has as its system Candida albicans. The experiment in a line: Zone developed against Candida albicans, when a 25.0 ug/disc was added; 25-31.

By MIC is commonly meant the smallest concentration in the dilution series that meets the test's criterion for growth inhibition.

With `N[C@@H](Cc1cccc(F)c1)C(=O)O`, the MIC in test [1] and in test [2] was over 250 µg/mL throughout.

Consider `C[C@H](N)C(=O)N[C@@H](C)C(=O)N[C@@H](C)C(=O)O.C[C@H](NC(=O)[C@H](C)NC(=O)[C@@H](N)Cc1cccc(F)c1)C(=O)O`, for which the Zone size in test [3], in test [4], in test [5] and in test [6] was 0 mm throughout.

With `C[C@H](N)C(=O)N[C@@H](C)C(=O)N[C@@H](C)C(=O)O.C[C@H](NC(=O)[C@@H](N)Cc1cccc(F)c1)C(=O)O`, the Zone size in test [3], in test [4], in test [5] and in test [6] was 0 mm in each case.

In turn, `C[C@H](NC(=O)[C@H](C)NC(=O)[C@@H](N)Cc1cccc(F)c1)C(=O)O.N[C@@H](Cc1c[nH]cn1)C(=O)O` registered a Zone size in test [7] of 25 mm.

As to `C[C@H](N)C(=O)N[C@@H](C)C(=O)O.C[C@H](NC(=O)[C@H](C)NC(=O)[C@@H](N)Cc1cccc(F)c1)C(=O)O`, the Zone size in test [3] came to 18 mm; in test [4], 24 mm; in test [5], 16 mm; in test [6] it was 0 mm.

Take `C[C@H](NC(=O)[C@@H](N)Cc1cccc(F)c1)C(=O)O.NCC(=O)N[C@@H](Cc1ccccc1)C(=O)O`: the Zone size in test [3], in test [4], in test [5] and in test [6] was 0 mm each time.

`C[C@H](NC(=O)CN)C(=O)O.C[C@H](NC(=O)[C@@H](N)Cc1cccc(F)c1)C(=O)O`: the Zone size in test [3] worked out at 0 mm; in test [5], 0 mm; in test [8], 25 mm; in test [6], 0 mm.

With `CC[C@H](C)[C@H](N)C(=O)O.C[C@H](NC(=O)[C@H](C)NC(=O)[C@@H](N)Cc1cccc(F)c1)C(=O)O`, in test [7], the Zone size was determined as 27 mm.

In turn, `C[C@H](NC(=O)[C@H](C)NC(=O)[C@@H](N)Cc1cccc(F)c1)C(=O)O.N[C@@H](CC(=O)O)C(=O)O` registered a Zone size in test [7] of 26 mm.

On to `C[C@H](NC(=O)[C@H](C)NC(=O)[C@@H](N)Cc1cccc(F)c1)C(=O)O.NCC(=O)N[C@@H](Cc1ccccc1)C(=O)O`, for which the Zone size in test [3], in test [4], in test [5] and in test [6] was 0 mm each time.

In the case of `C[C@H](NC(=O)CN)C(=O)O.C[C@H](NC(=O)[C@H](C)NC(=O)[C@@H](N)Cc1cccc(F)c1)C(=O)O`, the Zone size in test [3] was 18 mm; in test [4], 25 mm; in test [5], 0 mm; in test [6] it was 0 mm.

Consider `C[C@H](N)C(=O)N[C@@H](C)C(=O)O.C[C@H](NC(=O)[C@@H](N)Cc1cccc(F)c1)C(=O)O`, for which the Zone size in test [3], in test [4], in test [5] and in test [6] was 0 mm in each case.

Take `C[C@H](NC(=O)[C@H](C)NC(=O)[C@@H](N)Cc1cccc(F)c1)C(=O)O.N[C@@H](Cc1c[nH]c2ccccc12)C(=O)O`: the Zone size in test [7] was 24 mm.

In test [7], `C[C@H](NC(=O)[C@H](C)NC(=O)[C@@H](N)Cc1cccc(F)c1)C(=O)O.N[C@@H](Cc1ccccc1)C(=O)O` registered a Zone size of 0 mm.

Regarding `C[C@H](NC(=O)[C@H](N)Cc1cccc(F)c1)C(=O)O`, the MIC in test [1] and in test [2] was over 200 µg/mL throughout.

In test [7], `C[C@H](NC(=O)[C@H](C)NC(=O)[C@@H](N)Cc1cccc(F)c1)C(=O)O.O=C(O)[C@@H]1CCCN1` displayed a Zone size of 27 mm.

As for `CSCC[C@H](NC(=O)[C@H](CCSC)NC(=O)[C@H](N)Cc1cccc(F)c1)C(=O)O`, the MIC in test [1] and in test [2] was over 250 µg/mL each time.

In the case of `CSCC[C@H](NC(=O)[C@H](CCSC)NC(=O)[C@@H](N)Cc1cccc(F)c1)C(=O)O`, the MIC in test [1] was 8 µg/mL (≈ 18 µM); in test [2] it was 63 µg/mL (≈ 141 µM).

Turning to `C[C@H](NC(=O)[C@@H](N)Cc1cccc(F)c1)C(=O)O`, the MIC was 2 µg/mL (≈ 7.87 µM) in test [1] and 4 µg/mL (≈ 15.7 µM) in test [2].

Take `C[C@H](NC(=O)[C@H](C)NC(=O)[C@H](N)Cc1cccc(F)c1)C(=O)O`: the MIC in test [1] and in test [2] was over 250 µg/mL in each case.

As for `C[C@H](NC(=O)[C@H](C)NC(=O)[C@@H](N)Cc1cccc(F)c1)C(=O)O`, the MIC was determined as 0.5 µg/mL (≈ 1.54 µM) in test [1] and 2 µg/mL (≈ 6.15 µM) in test [2]. In addition, the Zone size in test [7] came out at 24 mm.

With `C[C@H](N)C(=O)N[C@@H](C)C(=O)N[C@@H](Cc1cccc(F)c1)C(=O)O` (H-Ala-Ala-[Phe(3-F)]-OH), the MIC in test [1] was found to be 2 µg/mL (≈ 6.15 µM); in test [2] it was 63 µg/mL (≈ 194 µM).
